Results as given in ChEMBL document CHEMBL3769325, “Exploration of 2-benzylbenzimidazole scaffold as novel inhibitor of NF-κB” (Bioorg Med Chem, 2016).

Tested on: RAW264.7
Assay: Inhibition of LPS induced NF-kappa-B transcriptional activity in mouse RAW264.7 cells at 30 uM after 20 hrs by SEAP reporter assay
Assay type: cell-based
Details: not given
In short: (§1)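 RAW 264.7 cells stably transfected with an NF-κB-driven SEAP reporter, stimulated with LPS. Culture supernatants were heated to 65 °C for 5 min, then reacted in the dark with 4-methylumbelliferyl phosphate (500). SEAP activity was read as RFU at ex 360/em 450 nm. Results are given as IC50 or as % inhibition at 30, from three independent experiments, each averaged from triplicates.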

Structure (SMILES) | inhibition
COc1cc(Cc2nc3ccccc3[nH]2)cc(OC)c1OC | 32%
COc1ccc(Cc2nc3cc(OC)ccc3[nH]2)cc1 | 61%
O=[N+]([O-])c1ccc(Cc2nc3ccccc3[nH]2)cc1 | 64%
Clc1ccc(-c2nc3ccccc3[nH]2)cc1 | 12%
c1ccc(-c2nc3ccccc3[nH]2)cc1 | 22%
Oc1ccc(Cc2nc3ccccc3[nH]2)cc1 | 75%
COc1ccc(Cc2nc3cc(Cl)ccc3[nH]2)cc1 | 66%
Clc1cccc(Cc2nc3ccccc3[nH]2)c1 | 66%
COc1ccc(CCc2nc3ccccc3[nH]2)cc1 | 50%
c1ccc(Cc2nc3ccccc3o2)cc1 | 33%
COc1ccccc1Cc1nc2ccccc2[nH]1 | 85%
Clc1ccc(Cc2nc3cc(Cl)ccc3[nH]2)cc1 | 76%
Cc1ccc(Cc2nc3ccccc3[nH]2)cc1 | 60%
COc1ccc(Cc2nc3ccccc3s2)cc1 | 67%
COc1ccc2[nH]c(Cc3ccccc3)nc2c1 | 45%
Clc1ccc(Cc2nc3ccccc3[nH]2)cc1 | 85%
Clc1ccc(Cc2nc3ccccc3[nH]2)cc1Cl | 63%
COc1ccc(Cc2nc3ccccc3o2)cc1 | 42%
Clc1ccccc1Cc1nc2ccccc2[nH]1 | 33%
Nc1ccc(Cc2nc3ccccc3[nH]2)cc1 | 40%
COc1ccc(Cc2nc3ccccc3[nH]2)cc1 | 90%
COc1ccc(Cc2nc3ccccc3[nH]2)cc1OC | 32%
COc1ccc(-c2nc3ccccc3[nH]2)cc1 | 22%
CS(=O)(=O)c1ccc(Cc2nc3ccccc3[nH]2)cc1 | 43%
Clc1ccc2[nH]c(Cc3ccccc3)nc2c1 | 31%
FC(F)(F)c1ccc(Cc2nc3ccccc3[nH]2)cc1 | 55%
Oc1ccc(Cc2nc3ccccc3[nH]2)cc1O | 75%
c1ccc(Cc2nc3ccccc3[nH]2)cc1 [BENDAZOL] | 43%

Tested on: not listed separately
Assay: Inhibition of LPS induced NF-kappa-B transcriptional activity in mouse RAW264.7 cells after 20 hrs by SEAP reporter assay
Assay type: cell-based
Details: RAW264.7, 20 h
In short: as §1

Structure (SMILES) | IC50
COc1cc(Cc2nc3ccccc3[nH]2)cc(OC)c1OC | > 30 µM
COc1ccc(Cc2nc3cc(OC)ccc3[nH]2)cc1 | > 30 µM
O=[N+]([O-])c1ccc(Cc2nc3ccccc3[nH]2)cc1 | 12 µM
Clc1ccc(-c2nc3ccccc3[nH]2)cc1 | > 30 µM
c1ccc(-c2nc3ccccc3[nH]2)cc1 | > 30 µM
Oc1ccc(Cc2nc3ccccc3[nH]2)cc1 | 6 µM
COc1ccc(Cc2nc3cc(Cl)ccc3[nH]2)cc1 | 10 µM
Clc1cccc(Cc2nc3ccccc3[nH]2)c1 | 10 µM
COc1ccc(CCc2nc3ccccc3[nH]2)cc1 | > 30 µM
c1ccc(Cc2nc3ccccc3o2)cc1 | > 30 µM
COc1ccccc1Cc1nc2ccccc2[nH]1 | 2.4 µM
Clc1ccc(Cc2nc3cc(Cl)ccc3[nH]2)cc1 | 5 µM
Cc1ccc(Cc2nc3ccccc3[nH]2)cc1 | 19 µM
COc1ccc(Cc2nc3ccccc3s2)cc1 | 9 µM
COc1ccc2[nH]c(Cc3ccccc3)nc2c1 | 18 µM
Clc1ccc(Cc2nc3ccccc3[nH]2)cc1 | 2.4 µM
Clc1ccc(Cc2nc3ccccc3[nH]2)cc1Cl | 15 µM
COc1ccc(Cc2nc3ccccc3o2)cc1 | > 30 µM
Clc1ccccc1Cc1nc2ccccc2[nH]1 | > 30 µM
Nc1ccc(Cc2nc3ccccc3[nH]2)cc1 | > 30 µM
COc1ccc(Cc2nc3ccccc3[nH]2)cc1 | 1.7 µM
COc1ccc(Cc2nc3ccccc3[nH]2)cc1OC | > 30 µM
COc1ccc(-c2nc3ccccc3[nH]2)cc1 | > 30 µM
CS(=O)(=O)c1ccc(Cc2nc3ccccc3[nH]2)cc1 | 28 µM
Clc1ccc2[nH]c(Cc3ccccc3)nc2c1 | > 30 µM
FC(F)(F)c1ccc(Cc2nc3ccccc3[nH]2)cc1 | 16.4 µM
Oc1ccc(Cc2nc3ccccc3[nH]2)cc1O | 6 µM
CC(C)CCOc1cccc(O)c1C(=O)/C=C/c1ccc(O)cc1 | 10 µM
c1ccc(Cc2nc3ccccc3[nH]2)cc1 [BENDAZOL] | 18.4 µM
